From ChEMBL document CHEMBL2396513, “Falcipain-2 inhibition by suramin and suramin analogues” (Bioorg Med Chem, 2013) come the findings set out here.

The source made the active and inactive calls. The rule behind the calls is not given here.

One experiment concerns Plasmodium falciparum. Kind of experiment: Inhibition of Plasmodium falciparum falcipain-2 hemoglobinase activity at 200 nM after 90 mins by Coomassie Blue R-250 staining-based densitometric analysis. In a few lines: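 Human hemoglobin 0.1 mg/ml digested by 20 nM recombinant falcipain-2 in 100 mM sodium acetate, 10 mM DTT, 10% glycerol, pH 5.5, with or without compound, 37 °C for 90 min. Quenched with denaturing SDS sample buffer, products run on 15% SDS-PAGE, Coomassie-stained, and remaining hemoglobin quantified by densitometry.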
Take `CC1=CCC(C(=O)/N=C2\CC=C(S(=O)(=O)O)c3cc(S(=O)(=O)O)cc(S(=O)(=O)O)c32)=C/C1=N/C(=O)C1=CC=C/C(=N\C(=O)/N=C2\C=CC=C(C(=O)/N=C3/CC(C(=O)/N=C4\CC=C(S(=O)(=O)O)c5cc(S(=O)(=O)O)cc(S(=O)(=O)O)c54)=CC=C3C)C2)C1`: the inhibition entry is “Active”.

The test system of the next experiment is Plasmodium falciparum. Description: Binding affinity to Plasmodium falciparum falcipain-2 at 1:1 compound to protein molar ratio by isothermal titration assay. Summed up: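 Recombinant mature falcipain-2 domain (241 aa, E. coli-expressed, Ni-column purified, refolded), 5 µM in 100 mM sodium acetate pH 5.5, 5% glycerol, 10 mM DTT; suramin added stepwise from stock in same buffer. Intrinsic tryptophan fluorescence read at ex 295/em 340 nm; maximum dilution 10%, with fluorescence and protein concentration corrected. Stoichiometry taken from inflection of first-derivative titration curve.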
Background: In ITC the heat of successive injections is recorded.
As to `CC1=CCC(C(=O)/N=C2\CC=C(S(=O)(=O)O)c3cc(S(=O)(=O)O)cc(S(=O)(=O)O)c32)=C/C1=N/C(=O)C1=CC=C/C(=N\C(=O)/N=C2\C=CC=C(C(=O)/N=C3/CC(C(=O)/N=C4\CC=C(S(=O)(=O)O)c5cc(S(=O)(=O)O)cc(S(=O)(=O)O)c54)=CC=C3C)C2)C1`, the result was Active.

Tested on in the next experiment: not listed separately
Description: Inhibition of Plasmodium falciparum falcipain-2 peptidolytic activity using Z-Phe-Arg-AMC as substrate measured over 30 mins by spectrofluorimetric analysis. In a few lines: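 Recombinant falcipain-2 at 20 nM in 100 mM sodium acetate, 10 mM DTT, 10% glycerol, pH 5.5, with 50 µM Z-Phe-Arg-AMC and varying inhibitor concentrations. AMC release followed continuously (ex 355/em 460 nm) over 30 min at 23 ± 2 °C. IC50 from percent activity versus inhibitor concentration fitted to four-parameter logistic; at least three independent experiments.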
Take `CCc1ccc(C(=O)Nc2ccc(S(=O)(=O)O)c3cc(S(=O)(=O)O)cc(S(=O)(=O)O)c23)cc1NC(=O)c1cccc(NC(=O)Nc2cccc(C(=O)Nc3cc(C(=O)Nc4ccc(S(=O)(=O)O)c5cc(S(=O)(=O)O)cc(S(=O)(=O)O)c45)ccc3CC)c2)c1`: half-maximal inhibition (IC50) was put at 80 nM.

In the case of `O=C(Nc1cccc(C(=O)Nc2cccc(C(=O)Nc3ccc(S(=O)(=O)O)c4cc(S(=O)(=O)O)cc(S(=O)(=O)O)c34)c2)c1)Nc1cccc(C(=O)Nc2cccc(C(=O)Nc3ccc(S(=O)(=O)O)c4cc(S(=O)(=O)O)cc(S(=O)(=O)O)c34)c2)c1`, the IC50 (in general, the concentration that gives 50% inhibition) is 36 nM.

`O=C(Nc1cccc(C(=O)Nc2cc(C(=O)Nc3ccc(S(=O)(=O)O)c4cc(S(=O)(=O)O)cc(S(=O)(=O)O)c34)ccc2-c2ccccc2)c1)Nc1cccc(C(=O)Nc2cc(C(=O)Nc3ccc(S(=O)(=O)O)c4cc(S(=O)(=O)O)cc(S(=O)(=O)O)c34)ccc2-c2ccccc2)c1` registered an IC50 of 62 nM.

On to `O=C(Nc1cccc(C(=O)Nc2ccc(S(=O)(=O)O)cc2S(=O)(=O)O)c1)Nc1cccc(C(=O)Nc2ccc(S(=O)(=O)O)cc2S(=O)(=O)O)c1`, for which the IC50 worked out at 98 nM.

Regarding `COCc1ccc(C(=O)Nc2ccc(S(=O)(=O)O)c3cc(S(=O)(=O)O)cc(S(=O)(=O)O)c23)cc1NC(=O)c1cccc(NC(=O)Nc2cccc(C(=O)Nc3cc(C(=O)Nc4ccc(S(=O)(=O)O)c5cc(S(=O)(=O)O)cc(S(=O)(=O)O)c45)ccc3COC)c2)c1`, half-maximal inhibition (IC50) required 60 nM.

On to `CC1=CCC(C(=O)/N=C2\CC=C(S(=O)(=O)O)c3cc(S(=O)(=O)O)cc(S(=O)(=O)O)c32)=C/C1=N/C(=O)C1=CC=C/C(=N\C(=O)/N=C2\C=CC=C(C(=O)/N=C3/CC(C(=O)/N=C4\CC=C(S(=O)(=O)O)c5cc(S(=O)(=O)O)cc(S(=O)(=O)O)c54)=CC=C3C)C2)C1`, for which half-maximal inhibition (IC50) was put at 95 nM.

`O=C(Nc1cccc(C(=O)Nc2cc(C(=O)Nc3ccc(S(=O)(=O)O)c4cc(S(=O)(=O)O)cc(S(=O)(=O)O)c34)ccc2Cl)c1)Nc1cccc(C(=O)Nc2cc(C(=O)Nc3ccc(S(=O)(=O)O)c4cc(S(=O)(=O)O)cc(S(=O)(=O)O)c34)ccc2Cl)c1`: the IC50 came to 78 nM. The IC50 values of the last two compounds are within 1.5-fold of each other.

As to `O=C(Nc1cccc(C(=O)Nc2cc(C(=O)Nc3ccc(S(=O)(=O)O)c4cc(S(=O)(=O)O)cc(S(=O)(=O)O)c34)ccc2F)c1)Nc1cccc(C(=O)Nc2cc(C(=O)Nc3ccc(S(=O)(=O)O)c4cc(S(=O)(=O)O)cc(S(=O)(=O)O)c34)ccc2F)c1`, half-maximal inhibition (IC50) required 42 nM.

Turning to `O=C(Nc1cccc(C(=O)Nc2ccc(S(=O)(=O)O)c3cc(S(=O)(=O)O)cc(S(=O)(=O)O)c23)c1)Nc1cccc(C(=O)Nc2ccc(S(=O)(=O)O)c3cc(S(=O)(=O)O)cc(S(=O)(=O)O)c23)c1`, the IC50 turned out to be 167 nM.

Compound `COc1ccc(C(=O)Nc2ccc(S(=O)(=O)O)c3cc(S(=O)(=O)O)cc(S(=O)(=O)O)c23)cc1NC(=O)c1cccc(NC(=O)Nc2cccc(C(=O)Nc3cc(C(=O)Nc4ccc(S(=O)(=O)O)c5cc(S(=O)(=O)O)cc(S(=O)(=O)O)c45)ccc3OC)c2)c1` returned an IC50 of 67 nM. This IC50 is about 2.5-fold lower than that of the compound before.

`CC(C)c1ccc(C(=O)Nc2ccc(S(=O)(=O)O)c3cc(S(=O)(=O)O)cc(S(=O)(=O)O)c23)cc1NC(=O)c1cccc(NC(=O)Nc2cccc(C(=O)Nc3cc(C(=O)Nc4ccc(S(=O)(=O)O)c5cc(S(=O)(=O)O)cc(S(=O)(=O)O)c45)ccc3C(C)C)c2)c1` had an IC50 of 111 nM. Against the preceding compound, the IC50 is about 1.7-fold higher.
